Consider eight compounds from ChEMBL document CHEMBL1125400, “Synthesis and antibacterial activity of some novel 6-methyl- and 6-propenyl-substituted carbapenems” (J Med Chem, 1992).

Converted amounts (≈) assume the structure as drawn. “And” between values parts separate entries of the source, which are not always exact repeats. Identical values can stand only once. Where only a bound is given, the exact number is not on record here.

One series deals with Mus musculus. In words: Protective dose when administered orally for 50 percent of the mice tested. Mice were treated twice, at 0 and 2 hour after infection with Escherichia coli. Type of series: functional. The note with it: po, read-out: PD50. The essentials: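 Mice infected with E. coli and given test agent orally twice, at 0 and 2 h after infection. PD50 is the dose protecting 50% of animals, expressed as mg/kg per dose.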

The next series has as its system Proteus vulgaris. In words: In vitro antibacterial activity against Proteus vulgaris (A21559). Type of series: functional. The procedure, abridged: (§1)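 Broth microdilution MIC in Nutrient Broth with a final inoculum of 5.0 × 10^5 CFU/mL. Trays incubated 18 h at 35 °C. MIC taken as the lowest antibiotic concentration inhibiting bacterial growth, in µg/mL.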
The next series concerns Streptococcus pyogenes. In words: In vitro antibacterial activity against Streptococcus pyogenes (A9604). Type of series: functional. The essentials:
(§2)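 Streptococcal MIC by broth microdilution in Todd-Hewitt Broth with a final inoculum of 5.0 × 10^5 CFU/mL. Trays incubated 18 h at 35 °C. Endpoint is the lowest concentration preventing growth, in µg/mL.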

Another series relates to Enterococcus faecalis. In words: In vitro antibacterial activity against Streptococcus faecalis (A20688). The format is functional. The procedure, abridged: as §2
The subject of the next series is Enterobacter cloacae. In words: In vitro antibacterial activity against Enterobacter cloacae (A9659). Type of series: functional. The essentials:
as §1

For series [1], the system named is Providencia rettgeri. As to the kind of experiment: In vitro antibacterial activity against Providencia rettgeri (A22424). Type of series: functional. The procedure, abridged:
as §1

For series [2], the system named is Escherichia coli. As to the kind of experiment: In vitro evaluation for the antibacterial activity […] in e) Escherichia coli (A15119). The format is functional.
In the next series the test system is Staphylococcus aureus. As to the kind of experiment: In vitro antibacterial activity against Staphylococcus aureus (A9537). Type of series: functional. The essentials: as §1
The test system of series [3] is Klebsiella pneumoniae. As to the kind of experiment: In vitro antibacterial activity against Klebsiella pneumoniae (A9664). Type of series: functional. The essentials: as §1
Series [4] has as its system Pseudomonas aeruginosa. As to the kind of experiment: In vitro antibacterial activity against Pseudomonas aeruginosa (A9843). The format is functional. The essentials: as §1
A further series deals with Streptococcus pneumoniae. In words: In vitro antibacterial activity against Streptococcus pneumoniae (A9585). Type of series: functional. The essentials: as §2
Series [5] can be described thus: Half-life by UV spectrophotometry. Type of series: ADME. The note with it: for half-life: read-out: Stability (converted). The procedure, abridged:
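Chemical stability in solution: about 10^-4 M compound in 0.07 M phosphate buffer, pH 7.4, held at 37 °C. Decay followed by UV spectrophotometry; half-life reported in hours.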

In series [6] the test system is Pseudomonas aeruginosa. As to the kind of experiment: In vitro evaluation for the antibacterial activity […] in Pseudomonas aeruginosa (A9843). Type of series: functional.
Series [7] concerns Escherichia coli. As to the kind of experiment: In vitro antibacterial activity against Escherichia coli (A15119). The format is functional. The essentials:
as §1

The subject of series [8] is Providencia rettgeri. In words: IIn vitro antibacterial activity against Providencia rettgeri (A22424). The format is functional. The essentials: as §1
Series [9] relates to Klebsiella pneumoniae. As to the kind of experiment: In vitro evaluation for the antibacterial activity […] in Klebsiella pneumoniae (A9664). The format is functional.
The mark [10] stands for this setting: Streptococcus pyogenes, read-out: MIC.
Setting [11] is: Providencia rettgeri, read-out: MIC.
The mark [12] stands for this setting: Pseudomonas aeruginosa, read-out: MIC.

For `C[C@@H](N)[C@H]1C(=O)N2C(C(=O)O)=C(SCc3cccnc3)[C@H](C)[C@H]12`, the ED50 with Mus musculus was found to be 8 mg/kg. The minimal inhibitory concentration (MIC) was 0.016 µg/mL (≈ 0.048 µM) against Proteus vulgaris; 4 µg/mL (≈ 12 µM) with Streptococcus pyogenes (setting [10]); 63 µg/mL (≈ 189 µM) with Enterococcus faecalis; 0.06 µg/mL (≈ 0.18 µM) against Enterobacter cloacae; 2 µg/mL (≈ 6 µM) in the series on Providencia rettgeri [1] (setting [11]); 0.03 µg/mL (≈ 0.09 µM) against Escherichia coli [2]. In addition, the MIC was 2 µg/mL (≈ 6 µM) in the series on Staphylococcus aureus, 0.13 µg/mL (≈ 0.39 µM) in the series with Klebsiella pneumoniae [3], 1 µg/mL (≈ 3 µM) with Pseudomonas aeruginosa [4] (setting [12]) and 4 µg/mL (≈ 12 µM) against Streptococcus pneumoniae. Also, the half-life in series [5] is 3 h.

In the case of `C[C@H]1C(SCc2ccccn2)=C(C(=O)O)N2C(=O)[C@H](/C=C/CN=[N+]=[N-])[C@@H]12`, the MIC in the series on Proteus vulgaris is 8 µg/mL (≈ 21.5 µM); in the series with Streptococcus pyogenes (setting [10]) it was 0.03 µg/mL (≈ 0.0808 µM); against Enterococcus faecalis, 32 µg/mL (≈ 86.2 µM); against Enterobacter cloacae it was 32 µg/mL (≈ 86.2 µM); against Pseudomonas aeruginosa [6], 125 µg/mL (≈ 337 µM); against Escherichia coli [7], 8 µg/mL (≈ 21.5 µM). The minimal inhibitory concentration (MIC) was 32 µg/mL (≈ 86.2 µM) in the series with Providencia rettgeri [1] (setting [11]), 0.06 µg/mL (≈ 0.162 µM) against Staphylococcus aureus, 16 µg/mL (≈ 43.1 µM) in the series on Klebsiella pneumoniae [3] and 0.03 µg/mL (≈ 0.0808 µM) with Streptococcus pneumoniae. Further, the half-life in series [5] is 21 h.

Turning to `C[C@H]1C(SCc2ccccn2)=C(C(=O)O)N2C(=O)[C@H](/C=C/CNc3ccccc3)[C@@H]12`, the minimal inhibitory concentration (MIC) with Proteus vulgaris was 64 µg/mL (≈ 152 µM); against Enterococcus faecalis, > 64 µg/mL; in the series with Enterobacter cloacae, 64 µg/mL (≈ 152 µM); in the series on Escherichia coli [7], 32 µg/mL (≈ 75.9 µM); with Providencia rettgeri [1] (setting [11]) it was 64 µg/mL (≈ 152 µM); in the series on Staphylococcus aureus, 0.25 µg/mL (≈ 0.593 µM). Besides, the MIC in the series with Klebsiella pneumoniae [3] and in the series on Pseudomonas aeruginosa [4] (setting [12]) was 64 µg/mL (≈ 152 µM) throughout. For the same compound, the half-life in series [5] was 35 h.

Turning to `C[C@H]1C(SCc2cccnc2)=C(C(=O)O)N2C(=O)[C@H](CO)[C@@H]12`, in the series with Mus musculus, the ED50 was found to be 7 mg/kg. In addition, the minimum inhibitory concentration (MIC) in the series with Proteus vulgaris turned out to be 0.13 µg/mL (≈ 0.406 µM); in the series on Streptococcus pyogenes (setting [10]), 0.004 µg/mL (≈ 0.0125 µM); against Enterococcus faecalis it was 4 µg/mL (≈ 12.5 µM); in the series with Enterobacter cloacae, 0.06 µg/mL (≈ 0.187 µM); with Providencia rettgeri [8], 0.5 µg/mL (≈ 1.56 µM); against Escherichia coli [2], 0.016 µg/mL (≈ 0.0499 µM). Also, the MIC in the series on Staphylococcus aureus stood at 0.008 µg/mL (≈ 0.025 µM); in the series with Pseudomonas aeruginosa [4] (setting [12]) it was 125 µg/mL (≈ 390 µM); with Klebsiella pneumoniae [9], 0.06 µg/mL (≈ 0.187 µM); against Streptococcus pneumoniae, 0.002 µg/mL (≈ 0.00624 µM). Further, the half-life in series [5] is 45 h.

Take `C[C@H]1C(SCc2ccccn2)=C(C(=O)O)N2C(=O)[C@H](/C=C/CO)[C@@H]12`: the MIC against Proteus vulgaris came to 8 µg/mL (≈ 23.1 µM); with Streptococcus pyogenes (setting [10]), 0.06 µg/mL (≈ 0.173 µM); in the series on Enterococcus faecalis, 125 µg/mL (≈ 361 µM); with Enterobacter cloacae, 32 µg/mL (≈ 92.4 µM); against Escherichia coli [7], 8 µg/mL (≈ 23.1 µM); with Providencia rettgeri [1] (setting [11]), 16 µg/mL (≈ 46.2 µM). In addition, the MIC in the series with Staphylococcus aureus came to 1 µg/mL (≈ 2.89 µM); with Klebsiella pneumoniae [3], 16 µg/mL (≈ 46.2 µM); with Pseudomonas aeruginosa [4] (setting [12]), 125 µg/mL (≈ 361 µM); against Streptococcus pneumoniae it was 0.13 µg/mL (≈ 0.375 µM). In addition, the half-life in series [5] was 21 h.

Consider `C=CC(O)[C@H]1C(=O)N2C(C(=O)O)=C(SCc3ccccn3)[C@H](C)[C@H]12` (stereo partly specified), for which the MIC in the series with Streptococcus pyogenes was 0.25 µg/mL and 0.56 µg/mL; against Providencia rettgeri [1], 2 µg/mL (≈ 5.77 µM); in the series with Providencia rettgeri [1] (setting [11]), 2 µg/mL (≈ 5.77 µM); in the series with Pseudomonas aeruginosa [4], 125 µg/mL (≈ 361 µM); in the series on Pseudomonas aeruginosa [4] (setting [12]) it was 125 µg/mL (≈ 361 µM). The compound further displayed a Stability in [5] of 72 h. Moreover, the half-life in [5] is 72 h.

Consider `C[C@H]1C(SCc2cccnc2)=C(C(=O)O)N2C(=O)[C@H](CN)[C@@H]12`, for which, in the series with Mus musculus, the ED50 was > 25 mg/kg. Also, the MIC in the series with Proteus vulgaris stood at 0.016 µg/mL (≈ 0.0501 µM); in the series on Streptococcus pyogenes (setting [10]), 0.5 µg/mL (≈ 1.57 µM); in the series with Enterococcus faecalis, 125 µg/mL (≈ 391 µM); against Enterobacter cloacae it was 0.016 µg/mL (≈ 0.0501 µM); with Providencia rettgeri [1] (setting [11]), 0.25 µg/mL (≈ 0.783 µM); in the series with Escherichia coli [2] it was 0.008 µg/mL (≈ 0.025 µM). For the same compound, the MIC with Staphylococcus aureus was found to be 0.5 µg/mL (≈ 1.57 µM); with Klebsiella pneumoniae [3], 0.03 µg/mL (≈ 0.0939 µM); with Pseudomonas aeruginosa [4] (setting [12]), 1 µg/mL (≈ 3.13 µM); in the series with Streptococcus pneumoniae it was 0.5 µg/mL (≈ 1.57 µM). Moreover, the half-life in [5] was 1.5 h.

Regarding `C[C@@H](O)[C@H]1C(=O)N2C(C(=O)O)=C(SCc3cccnc3)[C@H](C)[C@H]12`, the ED50 in the series on Mus musculus was determined as 17 mg/kg. The minimal inhibitory concentration (MIC) against Proteus vulgaris turned out to be 0.03 µg/mL (≈ 0.0897 µM); with Streptococcus pyogenes (setting [10]), 0.016 µg/mL (≈ 0.0478 µM); in the series with Enterococcus faecalis, 2 µg/mL (≈ 5.98 µM); in the series with Enterobacter cloacae, 0.13 µg/mL (≈ 0.389 µM); against Escherichia coli [7], 0.016 µg/mL (≈ 0.0478 µM); with Providencia rettgeri [1] (setting [11]) it was 16 µg/mL (≈ 47.8 µM). Besides, the MIC against Staphylococcus aureus was found to be 0.016 µg/mL (≈ 0.0478 µM); against Klebsiella pneumoniae [3] it was 0.13 µg/mL (≈ 0.389 µM); with Pseudomonas aeruginosa [4] (setting [12]), 125 µg/mL (≈ 374 µM); with Streptococcus pneumoniae it was 0.016 µg/mL (≈ 0.0478 µM). Besides, in series [5], the half-life is 65 h.
